Laboratory results as given in ChEMBL document CHEMBL1147062, “Therapeutic anticancer efficacy of a synthetic diazonamide analog in the absence of overt toxicity” (Proc Natl Acad Sci U S A, 2007).
The source made the active and inactive calls. The calls are words filed in the database; no cut-off is given here.

Tests used:
Mus musculus [1] = assay: Toxicity in NCR nu/nu mouse neutropenia model assessed as severe flaking of skin at 20 mg/kg, iv QD for 6 days; format: organism-based; parameters: dose 20 mg/kg, route intravenous; conditions: in vivo, 144 h
Method in brief: (§1)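 Non-tumor-bearing NCR nu/nu mice, four to five per group, got 20 mg/kg i.v. qd × 6 in cremaphor:ethanol/5% dextrose, or vehicle. They were weighed and observed daily and killed on day 8. Tail-vein blood and femoral marrow were lysed of erythrocytes, stained for Gr1 and analyzed by flow cytometry. Neutrophil counts were %Gr1hi × white cells per ml or per femur. Groups were compared with control by one-way ANOVA and Dunnett's test.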

Mus musculus [2] = assay: Toxicity in human HCT116 cells xenografted NCR nu/nu mouse assessed as decrease in neutrophil count in peripheral blood at 2 mg/kg, iv QD for 6 days relative to control; format: organism-based, HCT-116; parameters: dose 2 mg/kg, route intravenous; conditions: in vivo, 144 h
Method in brief: (§2)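 NCR nu/nu mice received 10^7 HCT116 cells s.c. in the left flank 12 days before therapy. Dosing was i.v. qd × 6: 20 mg/kg in cremaphor:ethanol/5% dextrose, or 2 mg/kg vinblastine sulfate in 5% dextrose. Mice were weighed daily. On day 8, Gr1hi neutrophils in tail-vein blood and femoral marrow were counted by flow cytometry and compared with control by ANOVA and Dunnett's test.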

Mus musculus [3] = assay: Toxicity in human HCT116 cells xenografted NCR nu/nu mouse assessed as decrease in neutrophil count in bone marrow at 20 mg/kg, iv QD for 6 days relative to control; format: organism-based, HCT-116; parameters: dose 20 mg/kg, route intravenous; conditions: in vivo, 144 h; method in brief: as §2
PC-3 [4] = assay: Antitumor activity against human PC3 cells xenografted into NCR nu/nu mouse at 2.5 mg/kg, iv dosed in qdX6 schedule relative to control; format: functional
Method in brief: (§3)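 Nude mice received 10^7 PC3 cells s.c. in the left flank and were randomized at ≈250 mm3 into groups of six to seven. Dosing was i.v. daily for 6 consecutive days, in 0.2 ml cremaphor:ethanol (1:1) diluted in 5% dextrose. Tumors were measured by calipers as (length × width2)/2, and weight was tracked alongside.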

Mus musculus [5] = assay: Toxicity in human HCT116 cells xenografted NCR nu/nu mouse assessed as decrease in neutrophil count in bone marrow at 2 mg/kg, iv QD for 6 days relative to control; format: organism-based, HCT-116; parameters: dose 2 mg/kg, route intravenous; conditions: in vivo, 144 h; method in brief: as §2
Mus musculus [6] = assay: Toxicity in human HCT116 cells xenografted NCR nu/nu mouse assessed as loss of body weight at 20 mg/kg, iv QD for 6 days; format: organism-based, HCT-116; parameters: dose 20 mg/kg, route intravenous; conditions: in vivo, 144 h; method in brief: as §2
HCT-116 [7] = assay: Antitumor activity against human HCT116 cells xenografted into NCR nu/nu mouse at 20 mg/kg, iv dosed in q2-3dX6 schedule relative to control; format: functional
Method in brief: (§4)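 NCR nu/nu mice given 7.5–10 × 10^6 tumor cells s.c. in the left flank. At ≈100–300 mm3 (5–10 days), mice were randomized into groups of 4–7. Compound was predissolved in 1:1 cremaphor:ethanol, then diluted into 5% dextrose. Dosed i.v. or i.p. in 0.2 ml on Monday, Wednesday and Friday for 2 weeks. Caliper measurements 2–3 times weekly; volume = (length × width2)/2.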

Mus musculus [8] = assay: Toxicity in human HCT116 cells xenografted NCR nu/nu mouse assessed as decrease in neutrophil count in peripheral blood at 20 mg/kg, iv QD for 6 days relative to control; format: organism-based, HCT-116; parameters: dose 20 mg/kg, route intravenous; conditions: in vivo, 144 h; method in brief: as §2
PC-3 [9] = assay: Antitumor activity against human PC3 cells xenografted into NCR nu/nu mouse at 20 mg/kg, iv dosed in q2-3dX6 schedule relative to control; format: functional; method in brief: as §4
Mus musculus [10] = assay: Toxicity in human HCT116 cells xenografted NCR nu/nu mouse assessed as loss of body weight iv QD for 6 days; conditions: in vivo, 144 h
Mus musculus [11] = assay: Toxicity in NCR nu/nu mouse neutropenia model assessed as decrease in neutrophil count in peripheral blood at 20 mg/kg, iv QD for 6 days relative to control; format: organism-based; parameters: dose 20 mg/kg, route intravenous; conditions: in vivo, 144 h; method in brief: as §1
PC-3 [12] = assay: Antitumor activity against human PC3 cells xenografted into NCR nu/nu mouse at 7.5 mg/kg, iv dosed in qdX6 schedule relative to control; format: functional; method in brief: as §3
Mus musculus [13] = assay: Toxicity in NCR nu/nu mouse neutropenia model assessed as loss of body weight at 20 mg/kg, iv QD for 6 days; format: organism-based; parameters: dose 20 mg/kg, route intravenous; conditions: in vivo, 144 h; method in brief: as §1
Mus musculus [14] = assay: Toxicity in NCR nu/nu mouse neutropenia model assessed as decrease in neutrophil count in bone marrow at 20 mg/kg, iv QD for 6 days relative to control; format: organism-based; parameters: dose 20 mg/kg, route intravenous; conditions: in vivo, 144 h; method in brief: as §1
PC-3 [15] = assay: Antitumor activity against human PC3 cells xenografted into NCR nu/nu mouse at 20 mg/kg, iv dosed in qdX6 schedule relative to control; format: functional; method in brief: as §3
Mus musculus [16] = assay: Toxicity in NCR nu/nu mouse assessed as loss of body weight at 7.5 mg/kg, iv for 6 days; format: organism-based; parameters: dose 7.5 mg/kg, route intravenous; conditions: in vivo, 144 h
Method in brief: (§5)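 Nude mice carried 10^7 PC3 cells s.c. in the left flank and were randomized into groups of six to seven when tumors reached ≈250 mm3. Mice were dosed at 20, 7.5 or 2.5 mg/kg for 6 consecutive days. Body weight was tracked against starting weight, including 2 days after the last dose.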

Mus musculus [17] = assay: Toxicity in NCR nu/nu mouse assessed as loss of body weight at 20 mg/kg, iv for 6 days; format: organism-based; parameters: dose 20 mg/kg, route intravenous; conditions: in vivo, 144 h; method in brief: as §5
Mus musculus [18] = assay: Volume of distribution in NCR nu/nu mouse plasma at 20 mg/kg, iv; format: ADME, organism-based; parameters: dose 20 mg/kg, route intravenous; conditions: in vivo
Method in brief: (§6)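 Each NCR nu/nu mouse got one i.v. bolus of 20 mg/kg in 0.2 ml of 1:1 cremaphor:ethanol (10%) diluted in 5% dextrose. At set times mice were killed by CO2 overdose and bled by cardiac puncture into sodium citrate. Plasma was spun 10 min at 8,000 × g and frozen at −80°C. LC-MS used an internal standard and a spiked blank murine plasma standard curve. Parameters came from noncompartmental analysis.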

[19] = AUC in NCR nu/nu mouse plasma at 20 mg/kg, iv; format: ADME, organism-based; parameters: dose 20 mg/kg, route intravenous; method in brief: as §6
[20] = Clearance in NCR nu/nu mouse plasma at 20 mg/kg, iv; format: ADME, organism-based; parameters: dose 20 mg/kg, route intravenous; method in brief: as §6
[21] = Drug level in NCR nu/nu mouse plasma at 20 mg/kg, iv after 24 hrs; format: ADME, organism-based; parameters: dose 20 mg/kg, route intravenous; method in brief: as §6
Mus musculus [22] = assay: Toxicity in NCR nu/nu mouse assessed as loss of body weight at 2.5 mg/kg, iv for 6 days; format: organism-based; parameters: dose 2.5 mg/kg, route intravenous; conditions: in vivo, 144 h; method in brief: as §5
[23] = Terminal half life in NCR nu/nu mouse plasma at 20 mg/kg, iv; format: ADME, organism-based; parameters: dose 20 mg/kg, route intravenous; method in brief: as §6
HCT-116 [24] = assay: Antitumor activity against human HCT116 cells xenografted into NCR nu/nu mouse at 5 mg/kg, iv dosed in q2-3dX6 schedule relative to control; format: functional; method in brief: as §4
HCT-116 [25] = assay: Antitumor activity against human HCT116 cells xenografted into NCR nu/nu mouse at 5 mg/kg, ip dosed in q2-3dX6 schedule relative to control; format: functional; conditions: route intraperitoneal; method in brief: as §4
MDA-MB-435 [26] = assay: Antitumor activity against human MDA-MB-435 cells xenografted into NCR nu/nu mouse at 20 mg/kg, ip dosed in q3-4dX4 schedule relative to control; format: functional; conditions: route intraperitoneal
Method in brief: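 NCR nu/nu mice bearing s.c. left-flank xenografts (7.5–10 × 10^6 cells) were randomized at ≈100–300 mm3 into groups of 4–7. Dosing was i.p. in 0.2 ml, with cremaphor:ethanol (1:1) stock diluted in 5% dextrose. Body weight and caliper tumor size were recorded 2–3 times per week; volume = (length × width2)/2.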

PC-3 [27] = assay: Induction of histone H3 phosphorylation in human PC3 cells xenografted into NCR nu/nu mouse at 20 mg/kg, iv; format: functional, organism-based; parameters: dose 20 mg/kg
Method in brief: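 nu/nu mice carried 10^7 PC3 cells s.c. in the left flank. On day 8 they got one i.v. dose of 20 mg/kg or vehicle, two mice per group. Tumors were taken 12 h later, snap-frozen and homogenized in RIPA buffer with phosphatase and protease inhibitors. 100 µg protein was Western blotted for phospho-histone H3, with actin as control.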

HCT-116 [28] = assay: Antitumor activity against human HCT116 cells xenografted into NCR nu/nu mouse at 20 mg/kg, ip dosed in q2-3dX6 schedule relative to control; format: functional; conditions: route intraperitoneal; method in brief: as §4
MDA-MB-435 [29] = assay: Antitumor activity against human MDA-MB-435 cells xenografted into NCR nu/nu mouse at 0.7 mg/kg, ip dosed in q3-4dX4 schedule relative to control; format: functional; conditions: route intraperitoneal
HCT-116 [30] = assay: Antitumor activity against human HCT116 cells xenografted into NCR nu/nu mouse at 0.45 mg/kg, ip dosed in q2-3dX6 schedule relative to control; format: functional; conditions: route intraperitoneal

CC(=O)O[C@H]1C(=O)[C@@]2(C)[C@H]([C@H](OC(=O)c3ccccc3)[C@]3(O)C[C@H](OC(=O)[C@H](O)[C@@H](NC(=O)c4ccccc4)c4ccccc4)C(C)=C1C3(C)C)[C@]1(OC(C)=O)CO[C@@H]1C[C@@H]2O [PACLITAXEL]
Activity (Mus musculus [1]): Toxic | Activity (Mus musculus [2]): Toxic | Activity (Mus musculus [3]): Toxic | LCK (PC-3 [4]): 0.3 | T/C (PC-3 [4]): 49.2% | Activity (Mus musculus [5]): Toxic | Activity (Mus musculus [6]): Toxic | LCK (HCT-116 [7]): 2.7 | T/C (HCT-116 [7]): 0.2% | Activity (Mus musculus [8]): Toxic | LCK (PC-3 [9]): 3.4 | T/C (PC-3 [9]): 0% | Activity (Mus musculus [10]): Toxic | Activity (Mus musculus [11]): Toxic | LCK (PC-3 [12]): 1.5 | T/C (PC-3 [12]): 6.1% | Activity (Mus musculus [13]): 20% | Activity (Mus musculus [14]): Toxic | LCK (PC-3 [15]): 3.8 | T/C (PC-3 [15]): 0.6% | Activity (Mus musculus [16]): 13% | Activity (Mus musculus [17]): > 20%

CC(C)[C@H](O)C(=O)N[C@@H]1C(=O)N[C@@H](C(C)C)c2nc3c(o2)C24c5ccc(cc5N[C@H]2Oc2ccc1cc24)-c1cccc2[nH]cc(c12)-c1cnc-3o1 (single isomer, unassigned)
Activity (Mus musculus [1]): Non-toxic | Activity (Mus musculus [2]): Non-toxic | Vd (Mus musculus [18]): 62.7 mL | Activity (Mus musculus [3]): Non-toxic | T/C (PC-3 [4]): 31.4% | Activity (Mus musculus [5]): Non-toxic | Activity (Mus musculus [6]): Non-toxic | AUC [19]: 50200 ng·h/mL | clearance [20]: 0.146 mL/min | LCK (HCT-116 [7]): 1.8 | T/C (HCT-116 [7]): 0.2% | Activity (Mus musculus [8]): Non-toxic | LCK (PC-3 [9]): 3.4 | T/C (PC-3 [9]): 0.3% | concentration at 24 h [21]: 15 ng/mL | Activity (Mus musculus [10]): Non-toxic | Activity (Mus musculus [22]): <= 5% | Activity (Mus musculus [11]): Non-toxic | LCK (PC-3 [12]): 1.6 | T/C (PC-3 [12]): 3.9% | half-life [23]: 298 min | LCK (HCT-116 [24]): 0.5 | T/C (HCT-116 [24]): 26.5% | LCK (HCT-116 [25]): 0.4 | T/C (HCT-116 [25]): 41.9% | LCK (MDA-MB-435 [26]): 1 | T/C (MDA-MB-435 [26]): 3.1% | Activity (Mus musculus [13]): Non-toxic | Activity (PC-3 [27]): Active | Activity (Mus musculus [14]): Non-toxic | LCK (PC-3 [15]): 2.4 | T/C (PC-3 [15]): 2.1% | Activity (Mus musculus [16]): <= 5% | Activity (Mus musculus [17]): <= 5% | LCK (HCT-116 [28]): 1 | T/C (HCT-116 [28]): 9.3%

CC[C@]1(O)C[C@@H]2CN(CCc3c([nH]c4ccccc34)[C@@](C(=O)OC)(c3cc4c(cc3OC)N(C)[C@H]3[C@@](O)(C(=O)OC)[C@H](OC(C)=O)[C@]5(CC)C=CCN6CC[C@]43[C@@H]65)C2)C1.O=S(=O)(O)O [VINBLASTINE SULFATE]
Activity (Mus musculus [2]): Toxic | Activity (Mus musculus [3]): Toxic | Activity (Mus musculus [5]): Toxic | Activity (Mus musculus [6]): Toxic | LCK (MDA-MB-435 [29]): 0.2 | T/C (MDA-MB-435 [29]): 41.1% | Activity (Mus musculus [8]): Toxic | Activity (Mus musculus [10]): Toxic | LCK (HCT-116 [30]): 0.2 | T/C (HCT-116 [30]): 56%
